Here are results for 24 compounds from ChEMBL document CHEMBL1123632, “Cardiotonic agents. 7. Inhibition of separated forms of cyclic nucleotide phosphodiesterase from guinea pig cardiac muscle by 4,5-dihydro-6-[4-(1H-imidazol-1-yl)phenyl]-3(2H)-pyridazinones and related compounds. Structure-activity relationships and correlation with in vivo positive inotropic …” (J Med Chem, 1987).

SMILES strings stand for the structures.

Assay [1] concerns the target T1, Phosphodiesterase 3 (Homo sapiens, UniProt Q14432+Q13370). Briefly: Inhibition of cAMP PDE III enzyme in guinea pig at 1E-4M concentration. The assay is classed as protein assay. The note with it: Cavia porcellus; target entry is the homologue from another species.
Assay [2] deals with T2, Phosphodiesterase 1 (Homo sapiens, UniProt P54750+Q01064+Q14123). The assay is described as follows: Inhibition of cAMP PDE I enzyme in guinea pig at 1E-4M concentration. The assay is classed as protein assay. As to conditions: Cavia porcellus; target entry is the homologue from another species.
Assay [3] has as its target T1, Phosphodiesterase 3. Briefly: Inhibition of cAMP PDE III enzyme in guinea pig at 1E-5M concentration. The class given is protein assay. The note with it: Cavia porcellus; target entry is the homologue from another species.
Assay [4] concerns the target T2, Phosphodiesterase 1. Briefly: Inhibition of cGMP PDE I enzyme in guinea pig at 1E-4M concentration. The class given is protein assay. The note with it: Cavia porcellus; target entry is the homologue from another species.
Assay [5] concerns the target T2, Phosphodiesterase 1. Briefly: Inhibition of cGMP PDE I enzyme in guinea pig at 1E-5M concentration. The class given is protein assay. As to conditions: Cavia porcellus; target entry is the homologue from another species.
The target of assay [6] is T1, Phosphodiesterase 3. Briefly: Inhibitory concentration against cAMP PDE III enzyme in guinea pig. The assay is classed as protein assay, Cavia porcellus. The note with it: target entry is the homologue from another species.
Assay [7] concerns the target T3, cGMP-dependent 3',5'-cyclic phosphodiesterase (Homo sapiens, UniProt O00408). The assay is described as follows: Inhibition of cGMP PDE II enzyme in guinea pig at 1E-4M concentration. As to conditions: Cavia porcellus; target entry is the homologue from another species.
For assay [8], the target named is T3, cGMP-dependent 3',5'-cyclic phosphodiesterase. Briefly: Inhibition of cAMP PDE II enzyme in guinea pig at 1E-5M concentration. The note with it: Cavia porcellus; target entry is the homologue from another species.
For assay [9] the target is unchanged. The assay is described as follows: Inhibition of cGMP PDE II enzyme in guinea pig at 1E-5M concentration. As to conditions: Cavia porcellus; target entry is the homologue from another species.
The species entered for a further assay is Canis familiaris. Briefly: Effective dose required to increase myocardial contractility in dog. The class given is functional. The note with it: Canis lupus familiaris, Myocardium. The gist of the method:
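Anesthetized mongrel dogs (either sex): pentobarbital 35 mg/kg iv, then 5 mg kg⁻¹ h⁻¹ infusion. After 30-min control, compound in saline or dilute HCl/NaOH diluted with saline given iv over 1 min, cumulative half-log doses (typically four to six), 10–30 min apart.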

Assay [10] deals with T3, cGMP-dependent 3',5'-cyclic phosphodiesterase. The assay is described as follows: Inhibitory concentration against cGMP PDE II enzyme in guinea pig. Further details: species or system Cavia porcellus. The note with it: target entry is the homologue from another species.
The target of assay [11] is T2, Phosphodiesterase 1. Briefly: Inhibition of cAMP PDE I enzyme in guinea pig at 1E-5M concentration. The class given is protein assay. The note with it: Cavia porcellus; target entry is the homologue from another species.
In assay [12] the target is T3, cGMP-dependent 3',5'-cyclic phosphodiesterase. The assay is described as follows: Inhibitory concentration against cAMP PDE II enzyme in guinea pig. Further details: species or system Cavia porcellus. As to conditions: target entry is the homologue from another species.

T3 sequence (O00408 whole entry): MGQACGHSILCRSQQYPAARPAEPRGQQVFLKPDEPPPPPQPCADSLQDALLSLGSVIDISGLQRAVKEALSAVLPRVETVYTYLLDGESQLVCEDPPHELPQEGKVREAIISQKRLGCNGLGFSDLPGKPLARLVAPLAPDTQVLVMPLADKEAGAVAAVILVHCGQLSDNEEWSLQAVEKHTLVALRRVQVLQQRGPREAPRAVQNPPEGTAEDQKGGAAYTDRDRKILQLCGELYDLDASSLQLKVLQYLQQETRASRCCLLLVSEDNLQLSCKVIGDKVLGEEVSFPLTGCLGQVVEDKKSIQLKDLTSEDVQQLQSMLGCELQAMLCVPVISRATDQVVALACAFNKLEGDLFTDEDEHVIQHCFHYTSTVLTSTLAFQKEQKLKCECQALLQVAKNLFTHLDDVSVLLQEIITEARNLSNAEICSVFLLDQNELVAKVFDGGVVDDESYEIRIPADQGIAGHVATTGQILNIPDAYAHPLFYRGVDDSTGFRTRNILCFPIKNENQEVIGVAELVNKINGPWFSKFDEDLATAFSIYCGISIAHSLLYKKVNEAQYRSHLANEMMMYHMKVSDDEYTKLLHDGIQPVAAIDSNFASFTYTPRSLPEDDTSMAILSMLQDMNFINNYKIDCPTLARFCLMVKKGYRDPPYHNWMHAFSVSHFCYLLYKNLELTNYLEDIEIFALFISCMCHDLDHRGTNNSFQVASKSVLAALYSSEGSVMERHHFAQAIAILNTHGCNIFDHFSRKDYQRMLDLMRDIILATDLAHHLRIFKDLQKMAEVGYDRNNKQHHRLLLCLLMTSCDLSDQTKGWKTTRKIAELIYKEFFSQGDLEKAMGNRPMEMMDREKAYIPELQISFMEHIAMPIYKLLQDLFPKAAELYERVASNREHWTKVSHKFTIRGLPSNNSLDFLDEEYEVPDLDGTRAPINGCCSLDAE

In the case of `O=C1NN=C(c2ccc(-n3ccnc3)cc2)C2CCCCC12` (stereo not drawn), the inhibition came to 34% on Phosphodiesterase 3 [1]; 22% at Phosphodiesterase 1 [2]; 8% against Phosphodiesterase 3 [3]; 16% against Phosphodiesterase 1 [4]; 2% against Phosphodiesterase 1 [5]; 44% in assay [7]. In addition, the inhibition turned out to be 14% in assay [8], 8% in assay [9] and 1% at Phosphodiesterase 1 [11]. Besides, the IC50 on Phosphodiesterase 3 [6] was found to be 220 µM; in assay [10], 130 µM; in assay [12] it was 150 µM. Also, it took a dose of 1 mg/kg to reach the 50% effect level in the assay listed under Canis familiaris (ED50).

On to `CC1(C)CC(c2ccc(-n3ccnc3)cc2)=NNC1=O`, for which the inhibition at Phosphodiesterase 3 [3] came to 27%; against Phosphodiesterase 1 [5] it was 2%; in [8], 22%; in assay [9], 13%; at Phosphodiesterase 1 [11] it was 7%.

For the compound `O=C1CCC(c2ccc(-n3cnc4c3CCCC4)cc2)=NN1`, the inhibition came out at 87% at Phosphodiesterase 3 [1]; 38% at Phosphodiesterase 1 [2]; 60% on Phosphodiesterase 3 [3]; 37% on Phosphodiesterase 1 [4]; 7% against Phosphodiesterase 1 [5]; 69% in assay [7]. In addition, the inhibition in assay [8] came out at 20%; in assay [9] it was 22%; at Phosphodiesterase 1 [11] it was 8%. Further, the results for the IC50 (at Phosphodiesterase 3 [6]; in assay [10]; in assay [12]) were 1.1 µM, 39 µM and 49 µM, respectively. The compound further had an ED50 in the assay filed under Canis familiaris of 0.064 mg/kg.

For `O=C1CCC(c2ccc(-n3cnc(CO)c3)cc2)=NN1`, the inhibition at Phosphodiesterase 3 [1] is 68%; against Phosphodiesterase 1 [2] it was 9%; against Phosphodiesterase 3 [3], 59%; against Phosphodiesterase 1 [4] it was 9%; in assay [7], 23%; in assay [8], 6%. For the same compound, the inhibition was determined as 5% in assay [9] and 1% at Phosphodiesterase 1 [11]. The figures for the IC50 (against Phosphodiesterase 3 [6]; in assay [10]; in [12]) were 4.1 µM, 350 µM and 480 µM, respectively. The compound also registered an ED50 in the assay filed under Canis familiaris of 0.034 mg/kg.

For `O=C1CCC(c2ccc(-n3cnnc3)cc2)=NN1`, the inhibition on Phosphodiesterase 3 [3] was found to be 70%; against Phosphodiesterase 1 [5] it was 20%; in [8], 25%; in [9] it was 21%; on Phosphodiesterase 1 [11], 29%.

As to `CSc1nccn1-c1ccc(C2=NNC(=O)CC2)cc1`, the inhibition was determined as 57% against Phosphodiesterase 3 [3]; 13% against Phosphodiesterase 1 [5]; 10% in assay [8]; 12% in [9]; 7% against Phosphodiesterase 1 [11].

For the compound `NC(=O)c1cc(-c2ccc(-n3ccnc3)cc2)nnc1O`, the inhibition against Phosphodiesterase 3 [3] worked out at 24%; at Phosphodiesterase 1 [5] it was 16%; in [8], 18%; in assay [9], 15%; at Phosphodiesterase 1 [11], 11%.

Turning to `O=C1CCC(c2ccc(NC3=NCCS3)cc2)=NN1`, the inhibition against Phosphodiesterase 3 [3] is 58%; against Phosphodiesterase 1 [5], 20%; in [8] it was 31%; in assay [9], 33%; at Phosphodiesterase 1 [11] it was 18%.

Consider `Cc1cc(O)nnc1-c1ccc(-n2ccnc2)cc1`, for which the inhibition amounted to 64% at Phosphodiesterase 3 [1]; 24% at Phosphodiesterase 1 [2]; 26% at Phosphodiesterase 3 [3]; 14% against Phosphodiesterase 1 [4]; 4% against Phosphodiesterase 1 [5]; 39% in assay [7]. For the same compound, the results for the inhibition (in assay [8]; in assay [9]; on Phosphodiesterase 1 [11]) were 4%, 8% and 0%, respectively. In addition, the IC50 on Phosphodiesterase 3 [6] came out at 50 µM. Besides, in the assay filed under Canis familiaris, the 50% effect level (ED50) was put at a dose of 1.1 mg/kg.

As for `O=C1CCC(c2ccc(NC3=NCCN3)cc2)=NN1`, the inhibition at Phosphodiesterase 3 [3] came to 58%; on Phosphodiesterase 1 [5], 33%; in assay [8], 28%; in [9], 16%; on Phosphodiesterase 1 [11], 33%.

On to `CCc1nc(C)cn1-c1ccc(C2=NNC(=O)CC2)cc1`, for which the inhibition worked out at 76% against Phosphodiesterase 3 [1]; 51% on Phosphodiesterase 1 [2]; 59% against Phosphodiesterase 3 [3]; 53% against Phosphodiesterase 1 [4]; 7% on Phosphodiesterase 1 [5]; 44% in assay [7]. Also, the inhibition worked out at 14% in assay [8], 9% in assay [9] and 9% against Phosphodiesterase 1 [11]. Besides, the IC50 against Phosphodiesterase 3 [6] is 3.5 µM; in assay [10] it was 92 µM; in [12] it was 170 µM. The same compound came in with an ED50 in the assay listed under Canis familiaris of 0.1 mg/kg.

Consider `O=C1CCC(c2ccc(-c3nn[nH]n3)cc2)=NN1`, for which the inhibition turned out to be 86% at Phosphodiesterase 3 [3]; 20% against Phosphodiesterase 1 [5]; 37% in [8]; 29% in [9]; 21% against Phosphodiesterase 1 [11].

As for `CC(=O)OCCN1N=C(c2ccc(-n3ccnc3)cc2)CCC1=O`, the inhibition on Phosphodiesterase 3 [3] came out at 16%; against Phosphodiesterase 1 [5], 5%; in assay [8] it was 23%; in assay [9], 11%; at Phosphodiesterase 1 [11], 1%.

As for `CCc1nc(C)c(Br)n1-c1ccc(-c2ccc(O)nn2)cc1`, the inhibition against Phosphodiesterase 1 [2] was found to be 64%; against Phosphodiesterase 1 [11], 20%.

Regarding `NNC(=O)c1cc(-c2ccc(-n3ccnc3)cc2)nnc1O`, the inhibition was found to be 21% at Phosphodiesterase 3 [3]; 4% on Phosphodiesterase 1 [5]; 20% in [8]; 12% in assay [9]; 6% against Phosphodiesterase 1 [11].

In the case of `Oc1ccc(-c2ccc(-c3ncc[nH]3)cc2)nn1`, the inhibition against Phosphodiesterase 3 [1] came to 69%; on Phosphodiesterase 1 [2] it was 18%; at Phosphodiesterase 3 [3], 51%; against Phosphodiesterase 1 [4], 23%; against Phosphodiesterase 1 [5], 10%; in assay [7], 41%. For the same compound, the inhibition was determined as 10% in assay [8], 7% in assay [9] and 8% against Phosphodiesterase 1 [11]. For the same compound, the IC50 against Phosphodiesterase 3 [6] is 12 µM; in [10] it was 180 µM; in assay [12], 190 µM. This compound registered an ED50 in the assay listed under Canis familiaris of 0.017 mg/kg.

`Cc1[nH]c(=O)c(C#N)cc1-c1ccncc1` [MILRINONE] showed a median effective dose (ED50) in the assay listed under Canis familiaris of 0.037 mg/kg.

Turning to `O=C1CCC(c2ccc(-n3cccc3)cc2)=NN1`, the inhibition was found to be 68% against Phosphodiesterase 3 [3]; 13% against Phosphodiesterase 1 [5]; 20% in assay [8]; 21% in assay [9]; 0% at Phosphodiesterase 1 [11].

For the compound `O=C1CCC(c2ccc(-n3cccn3)cc2)=NN1`, the inhibition was found to be 15% at Phosphodiesterase 1 [5], 27% in assay [8], 27% in assay [9] and 12% at Phosphodiesterase 1 [11].

In the case of `Cc1csc(Nc2ccc(C3=NNC(=O)CC3)cc2)n1`, the inhibition was 58% against Phosphodiesterase 3 [3]; 2% at Phosphodiesterase 1 [5]; 23% in assay [8]; 23% in assay [9]; 7% against Phosphodiesterase 1 [11].

As to `CC1(C)CC(=O)NN=C1c1ccc(-n2ccnc2)cc1`, the inhibition against Phosphodiesterase 3 [3] came out at 47%; at Phosphodiesterase 1 [5] it was 5%; in [8], 17%; in assay [9], 6%; against Phosphodiesterase 1 [11], 2%.

For `Oc1ccc(-c2ccc(-n3cnc4c3CCCC4)cc2)nn1`, the inhibition against Phosphodiesterase 1 [2] was 52%; against Phosphodiesterase 1 [4], 56%; at Phosphodiesterase 1 [5], 27%; against Phosphodiesterase 1 [11], 30%.

For `Cn1nc(-c2ccc(-n3ccnc3)cc2)ccc1=O`, the inhibition against Phosphodiesterase 3 [3] turned out to be 20%; against Phosphodiesterase 1 [5], 9%; in assay [8], 16%; in assay [9], 12%; against Phosphodiesterase 1 [11], 1%.

On to `Cc1cc(=O)[nH]nc1-c1ccc(-n2ccnc2)cc1`, for which the IC50 in [10] was 170 µM; in assay [12], 210 µM.

A word on the inhibition: it is the relative decrease from the control value, in per cent. A high value points to a strong effect. As a reminder, the IC50 is the concentration needed to halve the response being measured. Low readings indicate higher potency, high ones lower potency. A word on the ED50: it is the midpoint of the dose-response relation. Read a low ED50 as an effect at a small dose.
